Laboratory results published in article PMC3774303 (Journal of medicinal chemistry, 2013).
Entries after “also recorded” stand apart in the source; their conditions may differ.

Experiments:
MDA-MB-468 cells = experiment: MTT proliferation/survival assay; format: cell-based, human; settings: 120 h incubation
How it was run: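 MDA-MB-468 cells were grown in DMEM with 10% FBS and penicillin/streptomycin at 37 °C in 5% CO2, then attached overnight. They were exposed to varying inhibitor concentrations for 120 h. MTT (1 mg/ml in fresh medium) was added for 3 h, formazan dissolved in DMSO, and absorbance read at 540 nm. IC50 came from the fit Y = M + (L–M)/(1+10^(X–logIC50)).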

[1] = target: T1, T-L activity of purified 20S rabbit proteasome (Oryctolagus cuniculus, UniProt G1SWK8); experiment: T-L proteolytic activity assay, fluorogenic peptide Bz-Val-Gly-Arg-AMC; format: biochemical
T1 sequence (G1SWK8 44-271): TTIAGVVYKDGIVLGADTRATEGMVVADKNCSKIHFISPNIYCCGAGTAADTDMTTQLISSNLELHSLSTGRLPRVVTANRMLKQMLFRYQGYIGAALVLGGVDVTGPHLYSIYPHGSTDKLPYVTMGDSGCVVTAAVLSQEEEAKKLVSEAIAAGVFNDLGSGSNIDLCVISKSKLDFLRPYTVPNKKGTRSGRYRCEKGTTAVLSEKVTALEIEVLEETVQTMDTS

[2] = system: CT-L activity of rabbit 20S proteasome; experiment: Dialysis using purified rabbit 20S proteasome; format: biochemical
How it was run: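 Dialysed (3500 MWCO) against assay buffer at 4 °C; sampled at 0, 0.25, 1, 2, 4 and 18 h. CT-L activity read with 20 μM Suc-LLVY-AMC, 1 h at 37 °C, AMC ex 355/em 460 nm. Normalised to DMSO control.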

[3] = target: PGPH-L activity of purified 20S rabbit proteasome (Oryctolagus cuniculus, UniProt G1T235); experiment: PGPH-L proteolytic activity assay, fluorogenic peptide Z-Leu-Leu-Glu-AMC; format: biochemical
[4] = target: T2, CT-L proteolytic activity of the purified rabbit 20S proteasome (Oryctolagus cuniculus, UniProt G1T4Q9); experiment: CT-L proteolytic activity assay, fluorogenic peptide Suc-Leu-Leu-Val-Tyr-AMC; format: biochemical; settings: for fold loss of CT-L activity compared to 11ad: relative to 11ad; for IC50: IC50 (μM) CT-L, 1 nM purified 20S rabbit proteasome, 20 μM Suc-Leu-Leu-Val-Tyr-AMC, 1 h at 37 °C, average of 2 or more determinations
T2 sequence (G1T4Q9 60-263): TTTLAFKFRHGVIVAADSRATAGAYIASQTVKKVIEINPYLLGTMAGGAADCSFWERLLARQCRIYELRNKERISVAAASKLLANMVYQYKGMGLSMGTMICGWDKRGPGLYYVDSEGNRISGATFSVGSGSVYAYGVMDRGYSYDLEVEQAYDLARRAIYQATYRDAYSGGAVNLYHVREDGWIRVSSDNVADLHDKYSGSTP

[5] = target: proteasomal CT-L activity in intact human MDA-MB-468 cancer cells (Homo sapiens, UniProt P28074); experiment: CT-L activity in intact MDA-MB-468 cells; format: cell-based

Cc1ccc(OCC(=O)N(Cc2nc(-c3ccc(C)cc3)no2)C(C)C)cc1 [Compound 1, N-Isopropyl-N-((3-p-tolyl-1,2,4-oxadiazol-5-yl)methyl)-2-(p-tolyloxy)acetamide]
inhibition of tumor cell survival/proliferation (MTT) (MDA-MB-468 cells): inhibited survival/proliferation
IC50 [1]: > 100 µM
time to full recovery of CT-L activity upon dialysis ([2]; pre-incubation with 10 μM compound for 30 min, dialysis at 4 °C): ≤ 2 h
IC50 [3]: > 100 µM

CCCc1ccc(OCC(=O)N(Cc2nc(-c3cccnc3)no2)C(C)C)cc1 [Compound 11ad]
inhibition of tumor cell survival/proliferation (MTT) (MDA-MB-468 cells): inhibited survival/proliferation; also recorded: anti-proliferative activity at low micromolar concentrations
IC50 [1]: > 100 µM
fold more potent than 1 (CT-L IC50) ([4]; relative to compound 1): 22 fold
IC50 [5]: 0.37 µM
IC50 [3]: > 100 µM

CCCc1ccc(OCC(=O)N(Cc2nc(-c3cnccn3)no2)C(C)C)cc1 [Compound 11am, N-Isopropyl-2-(4-propylphenoxy)-N-((3-(pyrazin-2-yl)-1,2,4-oxadiazol-5-yl)methyl)acetamide]
fold loss of CT-L activity compared to 11ad [4]: 3 fold

CCCc1ccc(OCC(=O)N(Cc2nc(-c3ncccn3)no2)C(C)C)cc1 [Compound 11ao, N-Isopropyl-2-(4-propylphenoxy)-N-((3-(pyrimidin-2-yl)-1,2,4-oxadiazol-5-yl)methyl)acetamide]
fold loss of CT-L activity compared to 11ad [4]: 40 fold

CC(C)N(Cc1nc(-c2ccccc2)no1)C(=O)COc1ccccc1 [Compound 11j, N-Isopropyl-2-phenoxy-N-((3-phenyl-1,2,4-oxadiazol-5-yl)methyl)acetamide]
fold loss of CT-L activity compared to 1 ([4]; relative to compound 1): 10 fold

Cc1ccc(-c2noc(CN(C(=O)COc3ccccc3)C(C)C)n2)cc1 [Compound 11k, N-Isopropyl-2-phenoxy-N-((3-p-tolyl-1,2,4-oxadiazol-5-yl)methyl)acetamide]
fold loss of CT-L activity compared to 1 ([4]; relative to compound 1): 14 fold

CC(C)N(Cc1nc(-c2ccc(C(F)(F)F)cc2)no1)C(=O)COc1ccccc1 [Compound 11l, N-Isopropyl-2-phenoxy-N-((3-(4-(trifluoromethyl)phenyl)-1,2,4-oxadiazol-5-yl)methyl)acetamide]
fold loss of CT-L activity compared to 1 ([4]; relative to compound 1): 18 fold

CC(C)N(Cc1nc(-c2ccccc2)no1)C(=O)COc1ccc(-c2ccccc2)cc1 [Compound 11q, 2-(Biphenyl-4-yloxy)-N-isopropyl-N-((3-phenyl-1,2,4-oxadiazol-5-yl)methyl)acetamide]
IC50 [4]: > 10 µM

CC(C)N(Cc1nc(-c2ccccc2)no1)C(=O)COc1ccc2cc(Br)ccc2c1 [Compound 11r, 2-(6-Bromonaphthalen-2-yloxy)-N-isopropyl-N-((3-phenyl-1,2,4-oxadiazol-5-yl)methyl)acetamide]
IC50 [4]: > 10 µM

CC(C)N(Cc1nc(-c2ccccc2)no1)C(=O)COc1ccc(F)cc1 [Compound 11s, 2-(4-Fluorophenoxy)-N-isopropyl-N-((3-phenyl-1,2,4-oxadiazol-5-yl)methyl)acetamide]
fold loss of CT-L inhibitory activity compared to 11b ([4]; relative to 11b): 16 fold

Cc1ccc(OCC(=O)N(Cc2nc(-c3ccc(C)cc3)no2)CC(C)C)cc1 [Compound 12a, N-Isobutyl-N-((3-p-tolyl-1,2,4-oxadiazol-5-yl)methyl)-2-(p-tolyloxy)acetamide]
fold loss of CT-L activity compared to 1 ([4]; relative to compound 1): 4 fold

CCN(Cc1nc(-c2ccc(C)cc2)no1)C(=O)COc1ccc(C)cc1 [Compound 12b, N-Ethyl-N-((3-p-tolyl-1,2,4-oxadiazol-5-yl)methyl)-2-(p-tolyloxy)acetamide]
fold loss of CT-L activity compared to 1 ([4]; relative to compound 1): 10 fold

Cc1ccc(CNC(=O)N(Cc2nc(-c3ccccc3)no2)C(C)C)cc1 [Compound 14, 1-Isopropyl-3-(4-methylbenzyl)-1-((3 phenyl-1,2,4-oxadiazol-5-yl)methyl)urea]
IC50 [4]: > 10 µM

Cc1ccc(OCC(=O)N(CCc2nc(-c3ccccc3)no2)C(C)C)cc1 [Compound 23, N-Isopropyl-N-(2-(3-phenyl-1,2,4-oxadiazol-5-yl)ethyl)-2-(p-tolyloxy)acetamide]
IC50 [4]: > 10 µM

CC(=O)N[C@@H](CSC(=O)[C@]1([C@@H](O)C(C)C)NC(=O)[C@H](C)[C@@H]1O)C(=O)O [lactacystin, reference compound]
CT-L activity recovered upon dialysis ([2]; after 18 hours of dialysis, lactacystin 2.5 μM): very little CT-L activity was recovered
